# Tests used:
# Assay type in all cases: in vivo, Sprague Dawley rats
# [1] = system: rat knee osteoarthritis model; experiment: Micro-CT analysis of OA knee joints; details: 6 weeks after injection
# How it was run: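 Hind limbs from OA rats (female, 12-week-old SD; ACL/MCL transection with medial meniscectomy) given 0.2 mL intra-articular injection 3 weeks post-surgery, or left uninjected. Harvested 6 weeks post-injection and formalin-fixed. Micro-CT: 80 kVp, 500 μA, 0.21 s scan, 30 calibrations, 30.74 mm fields of view. BMD measured at the lateral femoral condyle. OA graded semiquantitatively by osteophytes and joint destruction.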
# caspase-8 = experiment: Immunofluorescence staining of knee joint sections; details: 6 weeks after injection; diffuse positive staining in control
# How it was run: (§1)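 OA knees in female 12-week-old SD rats (ACL/MCL transection plus medial meniscectomy), injected intra-articularly with 0.2 mL at 3 weeks post-surgery, uninjected controls. Joints harvested 6 weeks post-injection and formalin-fixed. Sections immunostained for MMP-9, caspase-8, TIMP-1 and collagen II using Alexa Fluor 488/594 secondary antibodies, DAPI counterstain, then examined by fluorescence microscopy.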
# [2] = system: rat knee osteoarthritis model; experiment: Histological analysis, modified Mankin scoring; details: 6 weeks after injection; scale 0–4; negative control 2.5±0.3
# TIMP-1 = experiment: Immunofluorescence staining of knee joint sections; details: 6 weeks after injection; diffuse positive staining in control
# How it was run: as §1
substance,measurement,setting,value
"Ac-KLDLKLDLKLDL-NH2 [SAP, Ac-KLDLKLDLKLDL-NH2]","bone mineral density (lateral femoral condyle, micro-CT)","[1]; control 1,067.0±12.2","1,033.3±17.4"
same,Number of animals in each osteoarthritis grade: Grade 1,[1]; micro-CT,1
same,Number of animals in each osteoarthritis grade: Grade 2,[1]; micro-CT,0
same,Number of animals in each osteoarthritis grade: Grade 3,[1]; micro-CT,2
same,Number of animals in each osteoarthritis grade: Grade 4,[1]; micro-CT,1
same,caspase-8 immunofluorescence staining,caspase-8,decreased expression
same,Alcian blue staining component of modified Mankin score (proteoglycan content),[2],0.5±0.3
same,TIMP-1 immunofluorescence staining,TIMP-1,decreased expression

# — article PMC4024982 (International Journal of Nanomedicine, 2014)
